Calls of active or inactive are those of the source. The calls are words filed in the database; no cut-off is given here.
Assays:
[1] = test system: A2780; experiment: Antiproliferative against human A2780 cells after 2 days by AlamarBlue assay; format: functional, cell-based
[2] = test system: Plasmodium falciparum; experiment: Antiplasmodium activity against Plasmodium falciparum Dd2; format: functional, organism-based
Summary of the method: (§1)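 Dd2 ring-stage cultures at 1% hematocrit and 1% parasitaemia were grown for 72 h at 37°C in 5.05% CO2/4.93% O2/90.2% N2 with increasing drug concentrations. Viability was read by SYBR Green I DNA quantitation in lysis buffer. IC50 was obtained by nonlinear regression and averaged over three independent runs, each in duplicate, ± S.E.M.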

[3] = test system: Plasmodium falciparum; experiment: Antiplasmodium activity against chloroquine-resistant intraerythrocytic stage of Plasmodium falciparum Dd2 assessed as parasite growth inhibition after 72 hrs by SYBR Green I staining-based assay; format: functional, organism-based; conditions: Dd2, 72 h; summary of the method: as §1
[4] = test system: Aedes aegypti; experiment: Insecticidal activity against Aedes aegypti assessed as mortality at 4 mg/ml after 3 days; format: functional; conditions: 72 h
Summary of the method: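 A DMSO master stock of 4000 ppm was diluted with 90:10 water:acetone and robotically dispensed into six replicate plates. Plates were infested with about 1-day-old Aedes aegypti larvae hatched overnight in water with liver powder. They were covered to limit drying, held at room temperature for 3 days, and each well was scored for mortality.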

[5] = test system: Plasmodium falciparum; experiment: Antiplasmodium activity against chloroquine-resistant Plasmodium falciparum Dd2 infected in human RBC assessed as parasite growth inhibition after 42 hrs by microculture radioisotope technique; format: functional, organism-based; conditions: Dd2, 42 h
[6] = test system: Plasmodium falciparum; experiment: Antiplasmodium activity against chloroquine-sensitive Plasmodium falciparum PoW infected in human RBC assessed as parasite growth inhibition after 42 hrs by microculture radioisotope technique; format: functional, organism-based

C=CCC1(C(C)Cc2cc(OC)c(OC)c(OC)c2)C=C2OCOC2=CC1=O (stereo not drawn)
inhibition [1]: inactive

C=CC[C@@]12C[C@]3(OCOC3=CC1=O)[C@@H](C)[C@@H]2c1cc(OC)c(OC)c(OC)c1
inhibition [1]: inactive

C=CC[C@]12C[C@@]3(OCOC3=CC1=O)[C@H](C)[C@@H]2c1cc(OC)c(OC)c(OC)c1
IC50 [2]: 40.5 µM | inhibition [1]: inactive | IC50 [3]: 7.7 µM

C=CC[C@@]12C[C@]3(OCOC3=CC1=O)[C@@H](C)[C@@H]2c1ccc2c(c1)OCO2
mortality at 4000 µg/mL [4]: ≥ 80% | inhibition [1]: inactive | IC50 [3]: 14.6 µM

C=CCc1cc2c(cc1O[C@@H](C)Cc1cc(OC)c(OC)c(OC)c1)OCO2
mortality at 4000 µg/mL [4]: ≥ 80% | inhibition [1]: inactive

C=CCC1(C(C)Cc2ccc(OC)c(OC)c2)C=C2OCOC2=CC1=O (stereo not drawn)
inhibition [1]: inactive

C=CCc1cc(OC)c(O[C@@H](C)Cc2cc(OC)c(OC)c(OC)c2)c(OC)c1
IC50 [2]: 3.1 µM | inhibition [1]: inactive | IC50 [3]: 3.3 µM

C=CCc1cc(OC)c(O[C@]23C[C@@H](CC=C)C(=O)C=C2OCO3)c(OC)c1
inhibition [1]: inactive

C=CCc1cc2c(c3c1O[C@H](c1cc(OC)c(OC)c(OC)c1)[C@H]3C)OCO2 (relative stereo)
mortality at 4000 µg/mL [4]: ≥ 80% | IC50 [2]: 4.7 µM | inhibition [1]: inactive | IC50 [3]: 0.45 µM

C=CC[C@]12C[C@@]3(OCOC3=CC1=O)[C@H](C)[C@@H]2c1cc(OC)c2c(c1)OCO2
inhibition [1]: inactive | IC50 [3]: 4.1 µM

C=CC[C@@]12C[C@]3(OCOC3=CC1=O)[C@@H](C)[C@@H]2c1cc(O)c2c(c1)OCO2
IC50 [2]: 28.4 µM | inhibition [1]: inactive | IC50 [3]: 42 µM

C=CCc1ccc(O[C@]23C[C@@H](CC=C)C(=O)C=C2OCO3)c(OC)c1
inhibition [1]: inactive

C[C@@H]1CC[C@H]2[C@@H](C)C(=O)O[C@@H]3O[C@@]4(C)CC[C@@H]1[C@]32OO4 [ARTEMISININ]
IC50 [3]: 0.00082 µM

C=CCC1(C(C)Cc2ccc(O)c(OC)c2)C=C2OCOC2=CC1=O (stereo not drawn)
inhibition [1]: inactive

C/C=C/c1cc(OC)c(OC(C)Cc2cc(OC)c(OC)c(OC)c2)c(OC)c1 (stereo not drawn)
IC50 [5]: 14.9 µM | IC50 [6]: 12.4 µM

C=CC[C@@]12C[C@]3(OCOC3=CC1=O)[C@@H](C)[C@@H]2c1cc(OC)c2c(c1)OCO2
inhibition [1]: inactive

C=CCC1(C(C)Cc2cc(OC)c(O)c(OC)c2)C=C2OCOC2=CC1=O (stereo not drawn)
IC50 [2]: 42.1 µM | inhibition [1]: inactive

C=CCc1cc2c(c3c1O[C@H](c1ccc4c(c1)OCO4)[C@H]3C)OCO2
inhibition [1]: inactive

— ChEMBL document CHEMBL3576795, “Neolignans and other metabolites from Ocotea cymosa from the Madagascar rain forest and their biological activities” (J Nat Prod, 2015)
